Laboratory results reported in paper PMC6309585 (Investigational new drugs, 2018).

How the values were obtained:
[1] = Pharmacokinetics of BaP and RVT in plasma after oral gavage; assay type: in vivo, Apc^Min/+ mice; details: for half-life / Clearance (Cl) / Volume of distribution (Vd): plasma; for Clearance (Cl) / Volume of distribution (Vd): oral gavage, BaP 100 μg/kg bw, RVT 45 μg/kg bw, mean ± SE, n = 10
[2] = tested on: GST; test: Glutathione-S-transferase protein expression in colon and liver; assay type: in vivo, Apc^Min/+ mice; details: for GST protein expression: colon, RVT and BaP administered separately, compared to no treatment group; for Glutathione-S-transferase protein expression: liver, in comparison to control mice
How it was run: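 Western blot of total colon and liver protein: 10% SDS–PAGE, transfer to PVDF, mouse anti-GST and rabbit anti-GAPDH antibodies, detection with IRDye680 anti-mouse and IRDye800 anti-rabbit secondaries. GST signal was normalized to GAPDH. […] Values are mean ± SE, n = 10.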

[3] = tested on: GST mRNA; test: GST mRNA expression; assay type: in vivo, Apc^Min/+ mice; details: compared to the no treatment group
[4] = tested on: CYP1B1 mRNA; test: CYP1B1 mRNA expression; assay type: in vivo, Apc^Min/+ mice; details: liver
[5] = tested on: GST; test: GST activity in colon and liver; assay type: in vivo, Apc^Min/+ mice; details: liver; compared to BaP alone
How it was run: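 Colon and liver protein from Apc^Min/+ mice was assayed for GST activity with a commercial kit. […] Tissues were collected 60 days after exposure; n = 10 per group.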

[6] = HPLC analysis of BaP organic and aqueous metabolites in plasma, colon and liver; assay type: in vivo, Apc^Min/+ mice; details: colon, RVT simultaneously or prior to BaP, compared to BaP alone
[7] = tested on: DNA; test: Oxidative DNA damage; assay type: in vivo, Apc^Min/+ mice; details: text: colon, Fig. 9B; RVT prior to and simultaneously with BaP; compared to BaP treatment only
[8] = tested on: DNA; test: BaP-DNA adducts by 32P-postlabeling and TLC in colon and liver; assay type: in vivo, Apc^Min/+ mice
[9] = tested on: BaP-induced colon tumors; test: BaP-induced colon tumors/adenomas; assay type: in vivo, Apc^Min/+ mice; details: RVT administration post BaP subchronic exposure; data not shown
[10] = tested on: BaP-induced colon tumors; details: orally administered RVT; mice exposed to BaP compared to BaP alone; cited from earlier work

SMILES | Elimination rate (Kd) ([1]; male, ApcMin/+, mouse, in vivo, po) [h] | half-life ([1]; male, ApcMin/+, mouse, po) [h] | Clearance (Cl) [1] [mL/day/kg] | Volume of distribution (Vd) [1] [L/kg] | GST protein expression [2] | Glutathione-S-transferase protein expression [2] | Decrease in GST mRNA expression ([3]; colon) [%] | CYP1B1 mRNA expression [4] | GST mRNA expression ([3]; liver, RVT either simultaneously or prior to BaP treatment) | GST activity [5] | BaP aqueous metabolite levels [6] | BaP organic metabolite concentrations [6] | Base pair damage (apurinic/apyrimidinic sites) [7] | Stable BaP-DNA adduct concentrations [8] | Reversal of BaP-induced carcinogenic effects (tumor count and size) [9] | Incidence, size and number of adenomas formed in the colon [10]
c1ccc2c(c1)cc1ccc3cccc4ccc2c1c34 [BaP, Benzo(a)pyrene] | 0.17 ± 0.06 | 1.8 ± 0.018 | 2.4 ± 0.24 | 0.00058 ± 4.5e-05 | increased | significantly decreased | 50 | – | – | – | – | – | – | – | – | –
Oc1ccc(C=Cc2cc(O)cc(O)c2)cc1 [RVT, 3,5,4′-trihydroxystilbene] | – | 1 ± 0.011 | 1.9 ± 0.14 | 0.00044 ± 5e-05 | increased | significantly decreased | – | feeble expression | increase | no significant changes | increases | significantly decreased | significant reduction | reduced | failed to reverse | decrease
